Screens deposited in PubChem by several laboratories.
Sampled rows, rich in hits. Any-hit rate of the full collection: about 1.7%.
IDE inh – human IDE inhibitors in live cells, primary screen, fluorescence polarization, HEK cells, FAbetaB substrate; Insulin-degrading enzyme (Homo sapiens), P14735; FAbetaB cleavage; inhibition, % at 5.59 µM; 320,000 compounds, 0.41% hits; AID 434962, 2010;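 active = percent inhibition above the average of all tested compounds plus 3 SD, set per screening campaign, cut at about 16% in these data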;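 note: IDE supplied by intact live HEK cells; FP after avidin binding of uncleaved biotin substrate so inhibition keeps polarization high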
Target sequence (P14735 whole entry, looked up): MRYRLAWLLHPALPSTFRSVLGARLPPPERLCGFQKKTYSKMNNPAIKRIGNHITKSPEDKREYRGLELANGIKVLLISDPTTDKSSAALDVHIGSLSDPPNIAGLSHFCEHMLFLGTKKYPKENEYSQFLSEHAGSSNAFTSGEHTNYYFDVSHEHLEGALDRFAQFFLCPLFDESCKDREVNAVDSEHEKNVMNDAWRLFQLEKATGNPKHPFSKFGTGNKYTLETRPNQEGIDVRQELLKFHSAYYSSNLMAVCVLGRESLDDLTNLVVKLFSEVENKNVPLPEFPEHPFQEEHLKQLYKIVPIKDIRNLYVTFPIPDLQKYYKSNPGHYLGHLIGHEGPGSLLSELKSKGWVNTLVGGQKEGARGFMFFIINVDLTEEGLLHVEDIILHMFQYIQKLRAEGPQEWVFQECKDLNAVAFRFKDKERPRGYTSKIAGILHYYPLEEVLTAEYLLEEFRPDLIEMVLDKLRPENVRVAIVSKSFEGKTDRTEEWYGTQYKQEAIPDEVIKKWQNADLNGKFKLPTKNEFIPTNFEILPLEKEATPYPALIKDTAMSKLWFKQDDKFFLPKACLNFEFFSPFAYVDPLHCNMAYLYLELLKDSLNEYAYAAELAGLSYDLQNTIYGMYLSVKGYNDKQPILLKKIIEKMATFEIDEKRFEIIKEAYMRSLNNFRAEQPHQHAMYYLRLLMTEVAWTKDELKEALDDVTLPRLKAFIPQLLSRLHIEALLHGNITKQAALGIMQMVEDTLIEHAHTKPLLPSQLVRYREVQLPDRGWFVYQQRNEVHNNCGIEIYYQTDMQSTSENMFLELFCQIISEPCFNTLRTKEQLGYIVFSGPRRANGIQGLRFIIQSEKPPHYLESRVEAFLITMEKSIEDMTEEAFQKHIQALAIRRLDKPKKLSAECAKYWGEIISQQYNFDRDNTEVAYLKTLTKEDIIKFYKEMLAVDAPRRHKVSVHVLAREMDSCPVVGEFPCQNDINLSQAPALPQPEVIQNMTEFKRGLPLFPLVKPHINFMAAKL
HNF4A DNA FP – change in binding of human HNF4A to DNA, primary screen, biochemical, fluorescence polarization, FITC-DNA; Hepatocyte nuclear factor 4-alpha (Homo sapiens), P41235; 1 h; activity change, % at 10 µM; 360,000 compounds, 0.3% hits; in the data active = activity change above about 30%, passing the limit was not always enough
IDE cell activ – human IDE activators in live cells, primary screen, fluorescence polarization, HEK cells, FAbeta-B substrate; Insulin-degrading enzyme (Homo sapiens), P14735; FAbeta-B cleavage; 0% vehicle, 100% cell-free pure enzyme wells; activation, % at 5.96 µM; 340,000 compounds, 0.073% hits;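 active = activation above the mean of all tested compounds plus 3 SD, set per screening campaign, cut at about 17% in these data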
Rpn11 block – Rpn11 (PSMD14) deubiquitinase inhibitors, primary screen, biochemical, fluorescence polarization, uHTS | 26S proteasome non-ATPase regulatory subunit 14 (Homo sapiens), O00487 | human 26S proteasome, Ub4-pepOG fluorescence polarization; 20S core pre-blocked with epoxomicin | calls only at 20 µM | 360,000 compounds, 0.59% hits;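 active = inhibition at 20 µM, scaled to each plate's controls, above about 33%, limit read from the data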
CSN deneddyl inh – inhibitors of CSN-mediated cullin deneddylation, primary screen, biochemical, fluorescence polarization, uHTS. 360,000 compounds, 0.38% hits. Purified CSN, SCF-Nedd8-OG deneddylation. COP9 signalosome complex subunit 5 (Homo sapiens), Q92905. inhibition, % at 12.5 µM;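 active = pattern-corrected inhibition above about 35%, with an unprinted fluorescence ratio check between 0.5 and 1.5, limit read from the data, passing the limit was not always enough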
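Detection – fluorescence polarization · System – HEK293T-derived human Csn5 enzyme · Controls – substrate-only high control, full reaction low control · Timing – 90 min, room temperature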
TPT1 inhibitor – Candida albicans TPT1 enzyme inhibitors, primary screen, biochemical, fluorescence polarization; AID 1962, 2009; recombinant caTPT1, FP RNA substrate dephosphorylation; tRNA 2'-phosphotransferase TPT1 (Candida albicans SC5314); 300,000 compounds, 0.81% hits; inhibition, % at 5 µM;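 active = inhibition above the mean of all tested compounds plus 3 SD, set per screening campaign, cut at about 24% in these data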
Numbers stand for hits; i = inactive; nt = not tested or not shown; + = active, no number.

SMILES	IDE inh	HNF4A DNA FP	IDE cell activ	Rpn11 block	CSN deneddyl inh	TPT1 inhibitor
COc1ccc(OC)c(-c2c3cc(O)c(=O)cc-3oc3cc(O)c(O)cc23)c1	39	i	i	i	46	i
COc1cc2oc(=O)cc(CN3CCOCC3)c2cc1Cl	nt	i	nt	i	118.2	nt
CCOc1ncccc1C(=O)N1CCN(c2ccc(C(F)(F)F)cn2)CC1	i	91	i	i	i	i
CCCCCCCCCCCCCCCC[N+](C)(C)CCN(Cc1ccc(OC)cc1)c1ncccn1	i	i	18	+	i	i
Cc1cc(N2CCN(C)CC2)nc2ccc(NC(=S)N3CCCCC3)cc12	nt	i	i	i	i	nt
Cc1ccc(-n2cc(CNCCCN3CCCC3=O)c(-c3ccc(F)cc3)n2)cc1	i	i	i	i	i	i
C=CCn1c(SCC(=O)N2CCCC2)nc2cc(C(=O)NCC3CCCO3)ccc2c1=O (configuration not stated)	i	i	i	i	i	i
Cc1ccc2c(c1)C1CC(C)(O2)N(c2cccc(C(=O)NCc3ccccn3)c2)C(=O)N1 (configuration not stated)	i	i	i	i	i	i
O=C(NC1CCCC1)c1cnn2c(C(F)(F)F)cc(-c3ccc4c(c3)OCO4)nc12	i	70	19	nt	i	i
CN(C)Cc1c(O)ccc2occ(C(=O)c3ccccc3)c12	i	i	i	i	i	i
O=C1NC(=S)SC1=Cc1ccccc1Cl	nt	i	i	i	i	nt
COc1ccc(C(=O)NC(NC(=O)c2ccc(OC)c(OC)c2)c2ccccc2F)cc1OC	i	44.7	i	i	i	i
Cc1cc(C(=O)N/N=C2\CCCC(C)C2)n[nH]1 (configuration not stated)	i	i	i	i	i	i
CC(=O)n1nc2nc(C)cc(C)c2c1N	i	i	i	i	i	i
O=C(O)c1ccc(S(=O)(=O)NCC2CCCCC2)cc1	nt	72	i	i	i	nt
CN(Cc1ccccc1)C(=O)C1CCN(Cc2ccc(F)cc2)CC1	i	i	i	i	i	i
CC1=C(C(=O)Nc2ccccc2)C(c2ccccc2[N+](=O)[O-])NC(=O)N1 (configuration not stated)	i	i	i	i	i	i
CCc1nn(C(C)C(=O)NCCN2CCN(c3cccc(C)c3C)CC2)c(=O)c2cc3occc3n12 (configuration not stated)	i	i	i	i	i	i
C=CCNC(=O)c1cccc2c1C(=O)c1ccc(N3CCCC3)cc1S2(=O)=O	i	i	i	nt	35.5	nt
COc1ccc2[nH]c3c4c(ccc3c2c1)C(=O)C=CC4=O	nt	46	i	i	i	nt
CCOC(=O)C1C(c2cc(OC)c(OC)c(OC)c2)NC(=S)NC1(O)C(F)(F)F (configuration not stated)	i	i	i	i	37	i
NC(=O)COC(=O)Cc1coc2cc3c(cc12)CCC3	i	i	i	i	i	i
CCCCCCCCCC(=O)OCC(O)CO (configuration not stated)	i	i	i	i	i	i
O=C(CCc1nnc(Cc2ccc(-c3ccccc3)cc2)o1)NCC1CC1	i	i	i	i	i	i
